One test concerns Rattus norvegicus. In words: Antiinflammatory activity in Sprague-Dawley rat assessed as decrease in carrageenan-induced paw edema at 10 mg/kg, ip preincubated for 1 hr followed by carrageenan challenge measured after 3 to 6 hrs by plethysmometer relative to control. For orientation: Carrageenan injected into the paw causes an acute inflammation.
A further test has as its system Mus musculus. In words: Antiarthritic activity in CII-induced DBA/1J mouse arthritic model assessed as decrease in fibrosis at 50 mg/kg, ip measured 10 days post second CII booster by Hematoxylin and eosin staining relative to CII-treated control. Format: functional, organism-based. Set-up: dose 50 mg/kg. Summed up: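 Mouse type II collagen-induced arthritis; 50 mg/kg dosed by injection. Ankle histology was scored as cumulative arthritis injury scores against the vehicle-treated CII group.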

The target in test [1] is T1, P2X purinoceptor 3 (Homo sapiens) (UniProt P56373).
T1 sequence (whole entry): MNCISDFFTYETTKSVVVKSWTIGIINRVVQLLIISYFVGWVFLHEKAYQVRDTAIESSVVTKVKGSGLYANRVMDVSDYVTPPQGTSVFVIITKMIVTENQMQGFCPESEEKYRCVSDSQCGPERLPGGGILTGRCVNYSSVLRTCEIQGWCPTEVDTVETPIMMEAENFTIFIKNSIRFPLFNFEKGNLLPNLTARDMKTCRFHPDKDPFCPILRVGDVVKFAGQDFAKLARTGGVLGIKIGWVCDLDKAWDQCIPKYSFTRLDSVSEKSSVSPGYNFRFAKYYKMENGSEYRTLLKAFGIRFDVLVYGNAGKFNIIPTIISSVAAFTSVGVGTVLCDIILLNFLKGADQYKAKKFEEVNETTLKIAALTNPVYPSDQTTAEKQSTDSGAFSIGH
In words: Antagonist activity at recombinant human P2X3 receptor overexpressed in Xenopus oocytes assessed as inhibition of ATP-induced ion current at 10 uM preincubated for 20 mins followed by ATP induction by two-electrode voltage clamping method relative to control. It is filed as cell-based. Summed up: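 Xenopus oocytes were microinjected with capped cRNA for human P2X3. Two-electrode voltage clamp recorded ion current evoked by 2 µM ATP. Test compound at 10 µM was scored as percent reduction of the ATP-induced current.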
(In general: In two-electrode clamp one electrode senses voltage and the other passes current.)

Test [2] has as its target T2, P2X purinoceptor 7 (Mus musculus) (UniProt Q9Z1M0).
T2 sequence (whole entry): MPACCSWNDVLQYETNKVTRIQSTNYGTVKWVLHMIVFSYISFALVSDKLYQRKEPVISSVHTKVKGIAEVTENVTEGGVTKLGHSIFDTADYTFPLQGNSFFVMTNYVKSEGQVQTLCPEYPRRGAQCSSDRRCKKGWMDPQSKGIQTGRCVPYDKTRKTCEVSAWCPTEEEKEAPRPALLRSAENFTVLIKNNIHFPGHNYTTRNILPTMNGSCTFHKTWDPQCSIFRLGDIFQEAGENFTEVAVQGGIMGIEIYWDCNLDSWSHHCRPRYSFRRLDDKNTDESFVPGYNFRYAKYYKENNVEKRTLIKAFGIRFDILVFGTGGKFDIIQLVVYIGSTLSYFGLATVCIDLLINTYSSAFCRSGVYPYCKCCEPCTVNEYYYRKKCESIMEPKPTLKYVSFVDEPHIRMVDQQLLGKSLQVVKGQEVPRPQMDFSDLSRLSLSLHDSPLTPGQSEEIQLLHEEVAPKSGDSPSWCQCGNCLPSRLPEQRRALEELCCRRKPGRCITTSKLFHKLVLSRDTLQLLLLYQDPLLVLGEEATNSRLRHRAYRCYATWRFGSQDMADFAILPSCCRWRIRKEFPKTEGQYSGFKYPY
Briefly: Antagonist activity at P2X7 receptor in LPS-primed mouse J774.A1 cells assessed as inhibition of ATP-induced IL-1beta release after 30 mins by ELISA. It is filed as cell-based. Summed up: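 J774.A1 mouse cells stimulated with 5 mM ATP; IL-1β release measured, with IC50 taken from concentration-response data.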

Active and inactive are the calls of the source. The calls are words filed in the database; no cut-off is given here.

In general, inhibition refers to the change of the read-out against control, counted positive when it falls. Turning to `O=C1NC(=O)N(C2CCN(C(=O)c3ccc(Cl)c(C(F)(F)F)c3)CC2)C1Cc1ccc(OS(=O)(=O)c2cccc3cnccc23)cc1` (racemic), the outcome with Rattus norvegicus and in the test on Mus musculus was Active. In addition, the inhibition is 5.05% in test [1] and “Dose-dependent effect” in test [2].

Values taken from ChEMBL document CHEMBL3414458, “Discovery of novel 2,5-dioxoimidazolidine-based P2X(7) receptor antagonists as constrained analogues of KN62” (J Med Chem, 2015).
